# Test: Toxicity liver stage against HepG2, at 10uM
# Type: cell-based
# Parameters: test concentration 10 uM, cell line HepG2-A16-CD81EGFP
# Settings: human, HepG2-A16-CD81EGFP cells; read-out: INHIBITION
# In short: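 Uninfected HepG2-A16-CD81EGFP cells, 3 × 10^3 per well, 1536-well, plated on prespotted compound at 10 μM final, parasite-free screening media added to match infected plates; puromycin 10 μM positive, DMSO 0.5% negative; run in parallel with 48 h PbLuc assay at 37 °C, 5% CO2; viability by CellTiter-Glo luminescence, normalized to controls.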
row,Structure (SMILES),cytotoxicity at 10 µM [%]
1,COC(=O)[C@@H](NC(=O)Nc1ccc(C(C)=O)cc1)C(C)C,10.1
2,c1ccc(CNC[C@H]2Cn3ccnc3CO2)cc1,-5.25
3,c1cc(-c2c[nH]c([C@@H]3COCCN3C3CCCCC3)n2)ccn1,7.66
4,CN1C(=O)COc2ccc(NC(=O)CCc3nc4cccnc4[nH]3)cc21,-1.23
5,COc1ccc(-c2n[nH]c(C)c2CC(=O)NCC2CCCO2)cc1 (stereo unspecified),-11.6
6,c1ccc2c(c1)CCN2c1nc(N2CCOCC2)c2nn[nH]c2n1,-3.29
7,O=S(=O)(NCCn1ccc(-c2ccccn2)n1)C1CCCCC1,8.63
8,Cc1nc(N2CCOCC2)nc2c1CCN(C(=O)N1CCCC1)CC2,0.64
9,Cn1cc(CN2CCO[C@H]3CN(Cc4ccco4)C[C@H]32)cn1,-140
10,c1cncc(COCC2CN(Cc3ccncc3)Cc3ccnn3C2)c1 (stereo unspecified),-135
11,O=C(c1ccoc1)N1CCC2(C1)CN(c1ncccn1)C2,-5.55
12,CCn1c(SCC(=O)N2CCCC2)nc2cc(C)[nH]c2c1=O,7.44
13,O=c1[nH]nc2c(S(=O)(=O)N3CCN(c4ccc(F)cc4)CC3)cccn12,11.8
14,CC(C)CCn1[nH]c(CNc2ccc(Cl)cc2)nc1=O,1.33
15,COc1ccc(-c2ccnc3nc(N4CCCC4)[nH]c(=O)c23)cc1OC,9.29
16,O=C1CSC(c2ccncc2)c2c[nH]nc2N1 (stereo unspecified),13
17,c1cc(C2CCN(c3cncnc3)CC2)ccn1,2.58
18,COCC(=O)N1CCC(O)(CN2CCN(c3ccccc3)CC2)C1 (stereo unspecified),-2.38
19,COCCOCC(=O)N1C[C@@H]2CC[C@H](Oc3ccccc3Cl)[C@@H]2C1,-10.9
20,Cc1ccc2cc(CNCCN3CCCC3)c(=O)[nH]c2c1,-1.89
21,Cc1nccc(CN2CC[C@@]3(CCCN3Cc3ccccc3)[C@@H](O)C2)n1,-6.05
22,COCc1cc(O)nc(C2CCCN(Cc3ccc(F)cc3)C2)n1 (stereo unspecified),-9.88
23,CC(=O)N1CCN([C@@H]2CC[C@@H](N(C)C(=O)C3CCCCC3)[C@H]2O)CC1,-10.6

row,Structure (SMILES),cytotoxicity at 10 µM [%]
1,CC1c2ccc(F)cc2CCN1C(=O)c1nc(=O)[nH][nH]1 (stereo unspecified),15.6
2,CN(CCO)Cc1cc(=O)n2cc(Br)ccc2n1,-6.69
3,CCSCc1ccnc(NC(=O)C2CCOC2)c1 (stereo unspecified),0.841
4,Cc1nn(C)c2ncc(CNCCc3ccccn3)cc12,4.13
5,CNS(=O)(=O)CCCNC(C)(C)c1nc(C)cs1,11.1
6,Cc1ccc(C(=O)N(CC(=O)O)CC(C)C)cc1F,-4.07
7,O=C(Nc1ccc(-n2ccc(C(=O)O)n2)cc1)c1ccccc1,-139
8,COCCCOc1ccc(C(=O)N(C)CCC(C)C)cn1,6.19
9,CN1CCOC(CNCC(=O)NCCC2=CCCCC2)C1 (stereo unspecified),-3.57
10,CCOc1cccc(CNc2cnn(CC(C)C)c2CC)c1,2.93
11,Cc1ccc(F)c2c1N(C(=O)c1ccc(S(C)(=O)=O)cc1)CCC2,2.97
12,CCc1cnc(CNc2cccc3c2CCN(S(=O)(=O)CC)C3)o1,-52.5
13,CC(Cn1cncn1)NC(=O)NCC(C)(C)Cc1ccccc1 (stereo unspecified),17
14,Cc1noc(CCCC(=O)NCC(c2ccco2)N2CCCCC2)n1 (stereo unspecified),13.1
15,Cc1nc(CCCNC(=O)c2c(F)cccc2Br)n[nH]1,-1.39
16,COC(=O)CCNC(=O)c1c[nH]cc1-c1cccc(OC)c1,4.89
17,CCn1cc(C#N)c(=O)c2cc(Br)ccc21,1.35
18,Cc1cc(C2CCCN2C(=O)NCc2cccnc2N(C)C)on1 (stereo unspecified),-8.1
19,CC(C)COC(=O)N1CCCN(Cc2nnc(C(C)(C)C)o2)CC1,11.1
20,NC(=O)C1CCN(CCc2ccc(NCc3cscn3)cc2)CC1,3.69
21,Cc1csc(C2CCCCN2C(=O)CCn2cncn2)n1 (stereo unspecified),-6.32
22,O=C(c1cc(F)cc2[nH]cnc12)N1CCCC1Cn1cccn1 (stereo unspecified),7.39
23,CCC(Nc1ccc(Oc2cccc(C#N)c2)cc1)C(N)=O (stereo unspecified),35.2

row,Structure (SMILES),cytotoxicity at 10 µM [%]
1,O=S(=O)(Nc1cn[nH]c1)c1ccc(F)c(Br)c1,-11.5
2,O=C(NCCn1cccc1)C1CCCOC1 (stereo unspecified),3.03
3,Cc1cc(C)cc(CN2CCCC2c2noc(C)n2)c1 (stereo unspecified),9.86
4,CS(=O)(=O)Cc1ccc(NC(=O)Cc2cccnc2)cc1F,1.34
5,CS(=O)(=O)c1ccc(NC(=O)CSC(F)(F)F)cn1,8.28
6,Cc1noc(C)c1CNC(=O)C(C)Oc1ccccc1F (stereo unspecified),3
7,CC(NCc1ccc(C(C)(C)C)cc1)c1ccc(S(C)(=O)=O)cc1 (stereo unspecified),14.5
8,CC(=O)Nc1ccc(C(=O)N(C)Cc2cccc(F)c2)s1,2.82
9,CC(c1ccccc1Cl)N1CCN(C(=O)c2ccc(=O)[nH]c2)CC1 (stereo unspecified),-7.85
10,CC(CNC(=O)c1ccn(-c2ccc(F)cc2)n1)Cn1cccn1 (stereo unspecified),-41.4
11,c1cncc(OCCNC2Cc3ccccc3C2)c1,4.32
12,CC(CN1CCOCC1)NC(=O)c1cccc2cn[nH]c12 (stereo unspecified),-7.18
13,CC(C)c1ccc(-n2cc(O)c(C(=O)N3CCC(C(N)=O)CC3)n2)cc1,-52.6
14,Cc1cc(CN(C)C(=O)CN2CCCC2=O)no1,3.05
15,Cc1c(C(=O)NC2CC(C)(C)NC(C)(C)C2)cnn1-c1ccc(F)cc1,-45.7
16,CC(C)N(CC1CCCN(Cc2ccon2)C1)C(=O)OC(C)(C)C (stereo unspecified),7.09
17,CC(C)CCN1CCN(Cc2nc(C3CC3)no2)CC1,-8.77
18,O=C(NCCOc1ncc(Cl)cc1Cl)c1ccncc1,7.18
19,COCCN1CC(=O)c2sc(NC(C)C)nc2C1,-4.91
20,OCCNc1nccc(-c2cn3nccc3nc2C2CCCCC2)n1,-0.085
21,COc1ccccc1S(=O)(=O)N1CCN(C)[C@@H]2CS(=O)(=O)C[C@@H]21,19.3
22,CCSCCNc1cc(C)nc2c(C)c(C)nn12,5.88
23,CNc1ccnc(N2C[C@@H](C)[C@](O)(C3CC3)C2)n1,-13.1

row,Structure (SMILES),cytotoxicity at 10 µM [%]
1,CC(C)(O)CCc1cccc(C(=O)NCC2CN(S(C)(=O)=O)CCO2)c1 (stereo unspecified),2.29
2,CCN1CC(CN(C)Cc2nc(-c3ccoc3)oc2C)CC1=O (stereo unspecified),-5.13
3,Cc1cccc(C)c1OC1CN(Cc2cnc(N3CCOCC3)nc2)C1,3.47
4,c1ccc(CN2CCC(Nc3ncnc4c3CCNCC4)C2)cc1 (stereo unspecified),8.03
5,O=C(O)[C@]12CN(CC3CCC3)C[C@H]1CN(c1cnccn1)C2,8.16
6,O=C(NCC(O)c1ccc(F)cc1)C1CCN(C2CCCCC2)CC1 (stereo unspecified),5.67
7,Cn1ccnc1-c1nccn1-c1cccc(CN2CCCC2)c1,-2.36
8,Cc1nc(O)cc(CCNC(=O)c2ccc(CN3CCCCC3)cc2)n1,8.61
9,COCCN(C)C[C@@H]1CN(C(=O)c2ccc(O)c(C)c2)C[C@@H]1CO,-11.8
10,CN(C)S(=O)(=O)c1ccc(CNC(=O)c2cn3c(n2)CNCC3)cc1,16.9
11,O=C(CCn1cnnn1)N1CCCC(CO)(CCc2ccccc2)C1 (stereo unspecified),5.26
12,CCC(C)N(Cc1cccnc1)C(=O)c1ncccc1O (stereo unspecified),14.9
13,Cc1cc(C)c2[nH]c(=O)c(CN3CCCC(O)(CO)C3)cc2c1 (stereo unspecified),-2.25
14,Cc1c(C(=O)NCC2CCN(Cc3ccco3)C2)[nH]c2ccccc12 (stereo unspecified),6.32
15,O=C1CN(CC[C@@H](O)c2ccccc2)CCN1c1ccccc1Cl,1.29
16,Cc1sc2nc(CCN)nc(N3CCC(N4CCCC4)CC3)c2c1C,-51.6
17,CC(C)N1CC2(CCC1=O)CCN(C(=O)c1cccc(F)c1F)CC2,-18.5
18,CCc1cc(CN(C)Cc2nc(-c3ccc(OC)cc3F)oc2C)on1,-3.4
19,Cc1[nH]ccc1C(=O)N1CCCC(c2nccn2Cc2cscn2)C1 (stereo unspecified),-17.5
20,CCn1ccnc1CN(C)C1CCCN(CCc2ccccc2)C1 (stereo unspecified),-8.63
21,Cc1nccc(CN2CCC(c3nnsc3S(C)(=O)=O)CC2)n1,2.86
22,CCN1CCN(CCCNC(=O)NC(C)c2nncn2C)CC1 (stereo unspecified),-12.8
23,c1ccc(-c2ccc(CN3CCOC(Cn4cncn4)C3)cc2)cc1 (stereo unspecified),9.96

row,Structure (SMILES),cytotoxicity at 10 µM [%]
1,Cc1cnn(CC2CN(Cc3ccc(-n4cccn4)cc3)CCO2)c1 (stereo unspecified),-0.674
2,CC(C)n1ccnc1CN1CCCN(C(=O)CN(C)C2CC2)CC1,-3.96
3,O=C(c1ccc(N2CCCC2)nn1)N1CCCC(n2cccn2)C1 (stereo unspecified),-5.58
4,CCN(CC)C(=O)c1nnn(-c2ccc(C)cc2)c1C1CC1,-8.35
5,Cn1ncc2c(=O)[nH]c(N3CCN(C(=O)c4ccsc4)CC3)nc21,-6.17
6,CCC(CN1CCOCC1)n1cncc1-c1ccc2c(c1)CCCN2C (stereo unspecified),8.9
7,COc1cc(CN[C@@H]2COC[C@H]2Cc2cc(C)no2)cc(OC)c1,0.975
8,Cc1c(Br)cccc1C(=O)NCC1CCNCC1,-16
9,Cc1cnccc1-c1cnn(CCNC(=O)C(C)(C)C)c1C1CC1,-0.459
10,Cn1nc(C2CCCN(Cc3cc(F)ccc3F)C2)c2nccnc21 (stereo unspecified),-12.9
11,Cn1nnc2c1CCN(CC1CC1)C2COCc1ccccc1 (stereo unspecified),6.74
12,Cc1ccc(CN2CCC3(CC2)C(=O)N(CC(C)C)CCN3C)o1,-0.508
13,Cc1nccn1CCC1CCNCC1,-2.36
14,O=C(c1ccsc1)N1CCc2c(COCC3CC3)cncc2C1,1.65
15,Cc1cc(C(=O)N2CC[C@H]3[C@H](C[C@@H](CN4CCCC4)N3C)C2)c(C)o1,9.97
16,Cc1noc2nc(C3CCN(CC4=CCCOC4)CC3)cc(C(F)F)c12,0.307
17,Cc1cccc(CN2C[C@@H]3COC[C@]3(CNC(=O)c3ccsc3)C2)n1,-1.85
18,CN1CC(=O)N(c2cnn(C)c2)CC12CCN(Cc1cccnc1)C2 (stereo unspecified),-1.69
19,Cc1ccc(-c2cc(C3=NC(=CN4CCN(C)CC4)NO3)[nH]n2)s1,-9.45

# From ChEMBL document CHEMBL4513216, “Probing the Open Global Health Chemical Diversity Library for Multistage-Active Starting Points for Next-Generation Antimalarials” (ACS Infect Dis, 2020)
